Source: PubChem BioAssay
Only some compounds are listed: those with a hit (about 4.9% of all), similar ones and a draw of the others.
STAT1 act: increases IFN-gamma driven STAT1 reporter signal | hit rate 2.6% among 200,000 | activation (% of control), % at 5.5 µM | NIH 3T3 STAT1-luciferase reporter, luminescence; 100% = IFN-gamma alone, no compound | AID 932;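 active means activation above the screen-wide mean activation plus 3 SD, cut at about 130% in these data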
NF-kB neuron act: NF-kB expression increase, human neuronal cells. NF-kB reporter expression; hits give high values. fold change at 12.5 µM. hit rate 1.6% among 190,000. AID 1239; in the data active means fold change above about 3.3
STAT3 activator: STAT3 signaling activation. U3A cells, IL-6 STAT3-luciferase reporter, luminescence; 100% = signal with IL-6 EC80 alone. activation (% of control), % at 5.6 µM. hit rate 0.91% among 190,000;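 active means activation above the screen-wide mean of compound activation plus 3 SD, cut at about 130% in these data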
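Material: STAT3-luciferase reporter U3A cells. Controls: IL-6-treated wells, 100% activation. Read-out: % activation versus median of IL-6-stimulated wells. Probe or stimulus: IL-6 stimulus at 33 ng/mL final. Timing: compound 1 h, then IL-6 6 h at 37 °C. Signal: reporter luminescence signal.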
STAT1 blocker: inhibitors of IFN-gamma induced STAT1 signaling; inhibition, % at 5.5 µM; hit rate 0.35% among 200,000; NIH 3T3 STAT1-luciferase reporter, luminescence; AID 920;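 active means inhibition above a set limit, the mean inhibition across all tested compounds plus 3 SD, cut at about 34% in these data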
APP 5'UTR act: activates APP 5'UTR luciferase reporter; SH-SY5Y APP 5'UTR luciferase reporter, luminescence; zero percent = DMSO vehicle wells; activation, % at 2 µM; hit rate 1% among 190,000;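 active means activation above a set limit, based on mean plus 3 SD of controls, cut at about 140% in these data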
STAT3 inh: reduces IL-6 driven STAT3 reporter signal; hit rate 0.89% among 190,000; U3A cells, IL-6 STAT3-luciferase reporter, luminescence; host cell line lacks STAT1; AID 862; inhibition, % at 5.5 µM;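 active means inhibition above the mean inhibition across all screened compounds plus 3 SD, cut at about 44% in these data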
A number is an active result; 0 = inactive; - = no result given.

SMILES	STAT1 act	NF-kB neuron act	STAT3 activator	STAT1 blocker	APP 5'UTR act	STAT3 inh
CC1CCC/C(=N/Nc2nc3ccccc3s2)C1 (configuration not stated)	138.5	0	0	0	139.7	0
CC(=O)NC12CC3CC(C1)CC(C(=O)OCC(=O)Nc1ncc(Cl)c(C)c1Cl)(C3)C2	0	0	0	0	0	0
O=C(N/N=C/c1cccs1)C(=O)Nc1cccc(Cl)c1	0	0	0	0	0	0
CSc1ccccc1-c1nnc(-c2ccccc2)o1	144	5.5	0	0	140	0
COc1ccc2nc(NC(=S)NC(=O)c3ccco3)sc2c1	146	0	0	0	161	0
CCc1ccc2oc(-c3ccc(OC)cc3)cc(=Nc3c(C)n(C)n(-c4ccccc4)c3=O)c2c1	0	0	0	0	173	0
Nc1ccc(-c2nc3ccccc3[nH]2)cc1	0	0	0	0	0	0
O=C(Nc1ccc2nn(-c3ccccc3)nc2c1)c1cccs1	136.3	0	0	0	0	0
CCN=C1S/C(=C\c2ccc(OC)c(OCC)c2)C(=O)N1CC	0	0	0	0	0	0
O=C(Nc1ccc(N2CCN(C(=O)c3ccccc3)CC2)c(Cl)c1)c1ccco1	0	0	0	0	0	0
COc1cccc(C(=O)O/N=C(\N)c2ccncc2)c1	139	0	0	0	0	0
CCOC(=O)c1cc(-c2ccc(F)cc2)n(CCC(=O)NC2CCN(Cc3ccccc3)CC2)c1C	0	3.68	0	0	0	0
CCN=C1S/C(=C\c2sccc2C)C(=O)N1CC	130	0	0	0	0	0
CC1=C(C(=O)OCC2CCCO2)C(c2ccc(F)cc2)NC(=O)N1 (configuration not stated)	0	0	0	0	0	0
O=C(Nc1nnc(C23CC4CC(CC(C4)C2)C3)s1)c1ccc(N2C(=O)CCC2=O)cc1	0	0	0	0	0	0
Cc1nc(NC(=O)c2ccc(F)cc2)nc2cc3c(cc12)OCO3	0	0	0	0	0	0
COCCn1c(C)cc(C(=O)CSc2nnc(C)s2)c1C	0	0	0	39.0	0	92.4
Cc1ccc(O)c(/C=N/NC(=O)c2[nH]ncc2Br)c1	131	8.1	0	0	0	0
COc1cccc(C(=O)Nc2nnc(C(C)C)s2)c1	136	-	0	0	198	0
CC(C)CCNC(=O)NC(=O)CSc1nnc(-c2ccccc2Br)o1	0	0	0	0	0	0
N#Cc1cccc(NC(=O)COC(=O)CCc2nc3ccccc3c(=O)[nH]2)c1	0	0	0	0	0	0
Cn1cc(CNCc2cn[nH]c2-c2ccc(F)cc2)c(-c2ccc3c(c2)OCCO3)n1	0	0	0	0	0	0
CC(C(=O)NN)c1ccc([N+](=O)[O-])cc1 (configuration not stated)	0	0	0	0	0	0
COc1cccc(OCc2nc3ccccc3[nH]2)c1	0	3.36	0	0	0	0
COc1ccc2nc(SCC(=O)/C(C#N)=C(\C)N)[nH]c2c1	141	4.1	0	0	0	0
SMILES	STAT1 act	NF-kB neuron act	STAT3 activator	STAT1 blocker	APP 5'UTR act	STAT3 inh
Cc1ccc(OCCn2c(=O)n(C)c3ccccc32)cc1	150	0	0	0	0	0
O=C(Nc1ccc(Br)c(Cl)c1)c1ccco1	135.4	0	0	0	0	0
Cn1c(=O)n(C)c2cc(NC(=O)c3cc4ccccc4o3)ccc21	0	0	0	0	0	0
Cc1noc(C)c1C(=O)Nc1ccc2c(c1)CCC2	0	0	0	0	0	0
CN(C(=O)C1CCOC1)c1nnc(-c2ccncc2)s1 (configuration not stated)	0	0	0	0	0	0
O=c1oc2cc(OCc3ccc(F)cc3F)ccc2cc1-c1ccc2ccccc2n1	0	0	0	0	0	0
CCCCc1ccc(-c2nc(-c3ccncc3)no2)cc1	0	6.99	0	0	175.6	0
COc1ccccc1NC(=O)c1ccc(NC(=O)CSc2n[nH]c(N)n2)cc1	0	0	0	0	0	0
Cc1ccc(C(=O)n2c(-c3ccccc3)cnc2SCC(=O)Nc2ccc(C)cc2C)cc1	0	0	0	0	0	0
C/C(=C\C(=O)c1ccc(C)cc1)Nc1cccc(O)c1	0	0	0	0	157	0
Cc1ccc(C)c(N(CC(=O)Nc2ccc(-c3nc4ccc(C)cc4s3)cc2)S(C)(=O)=O)c1	0	0	0	0	0	0
Nc1ccc(CCc2nc3ccccc3o2)cc1	138.1	0	0	0	163.3	0
O=C1C=C(Nc2ccccc2)C(=O)c2ccccc21	132	8.2	0	0	140	0
N/C(=N\OC(=O)/C=C/c1ccccc1)c1ccncc1	0	0	0	0	0	0
COc1cc(OC)c(NC(=O)c2ccco2)cc1Cl	0	0	0	0	0	0
COc1ccc(C(CC(=O)O)NC(=O)c2ccccc2[N+](=O)[O-])cc1 (configuration not stated)	0	0	-	0	0	-
CC(C)(C)NC(=O)COC(=O)c1ccc(Cl)nc1	0	0	0	0	0	0
CC(C)(C)OC(=O)N/N=C/c1cccc([N+](=O)[O-])c1	130	3.9	0	0	0	0
Cc1ccc2c(Cl)cc(Cl)c(OCC(=O)Nc3ccc(C)c(S(=O)(=O)N(C)C)c3)c2n1	0	0	0	0	0	0
Cc1ccc(/C(O)=C2/C(=O)C(=O)N(Cc3cccnc3)C2c2ccccn2)cc1 (configuration not stated)	0	0	0	0	0	0
COc1ccc(NC(=O)/C=C/c2ccc3c(c2)OCO3)cc1	131	0	0	0	0	0
O=C(CNC(=O)c1cccs1)c1ccc(F)cc1	0	4	0	0	158	0
Nc1ccccc1Nc1cccc(C(F)(F)F)c1	129	0	0	0	0	0
COc1ccccc1CCc1nnc(CCC(=O)NC(C)Cn2nc(C)cc2C)o1 (configuration not stated)	0	0	0	0	0	0
CC(=O)N1N=C(c2ccc(Cl)cc2)OC1c1ccc(C(C)C)cc1 (configuration not stated)	133	0	0	0	0	0
SMILES	STAT1 act	NF-kB neuron act	STAT3 activator	STAT1 blocker	APP 5'UTR act	STAT3 inh
COC(=O)C(C)(C)ONC(=O)Nc1ccc(C)cc1	0	0	0	0	0	0
COc1ccc(CCN=C(C)C2=C(O)C(c3ccccc3)OC2=O)cc1OC (configuration not stated)	0	0	0	0	0	0
Cc1nc(-c2ccncc2)sc1C(=O)Nc1ccc(Br)cc1	0	0	0	0	0	0
CCN(CC)S(=O)(=O)c1cccc(-c2nnc(SCCCC(=O)c3ccccc3)o2)c1	0	0	0	0	0	0
COc1cc(OC)cc(-n2nnnc2SCC(=O)Nc2nc3c(s2)CCCC3)c1	0	0	0	0	0	0
Clc1ccc(Nc2nc3cccnc3s2)cc1	148	0	0	0	152	0
O=C(CNC(=O)c1cccs1)c1ccc([N+](=O)[O-])cc1	136	0	0	0	0	0
